Rows were chosen to be rich in hits. Some 1.7% of all compounds tested hit in one or more screens of this group.
HTR2A ag: activates the mouse 5-HT2A serotonin receptor; activation, % at 7.6 µM; CHO-K1 mHTR2A beta-arrestin complementation, luminescence; percent of 30 µM serotonin response; 360,000 tested, 0.66% active; P35363;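 active = activation above a run cutoff, the mean activation of all tested compounds plus 3 SD, cut at about 14% in these data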;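 also: 0% = plate median of compound wells and 100% = 30 µM serotonin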
PP5 primary: blocks human protein phosphatase 5 activity. purified PP5c, OMFP substrate fluorescence. inhibition, % at 6.7 µM. 320,000 tested, 0.18% active. P53041;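 active = inhibition above the campaign's mean inhibition across all tested compounds plus 3 SD, cut at about 9.5% in these data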;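 also: 0% = DMSO only and 100% = 100 µM cantharidin control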
T cell modulator: T cell immune modulation candidate | AID 2052 | 330,000 tested, 0.068% active | response (vesicle binding), % at 7 µM | 2C CD8+ T cell-vesicle binding, flow cytometry; stronger effect = lower value;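 active = response, share of CD8 T cells binding vesicles, and their 90th percentile fluorescence all below set limits, cut at about 80% in these data, passing the limit was not always enough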;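 also: values below 100% mean blocked vesicle binding to the CD8+ T cells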
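Also added: QL9-peptide-loaded Drosophila micro-vesicles bearing Ld, ICAM-1 and B7-1; Test system: purified 2C TCR transgenic mouse naive CD8+ T cells; Measured by: cytometric PE anti-B7-1 and Alexa647 anti-CD8 signals after 1% paraformaldehyde fixation; Timing: binding step 1.5 h, 37 °C, antibody labelling 20 min, ice.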
JMJD2C inh: human JMJD2C demethylase inhibition; Q9H3R0; GST-JMJD2C(1-420) H3K9me3 demethylation, DELFIA europium; inhibition, % at 2.35 µM; 330,000 tested, 0.069% active; AID 2099;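 active = more than half of a compound's replicate wells show inhibition beyond 50%, single wells judged on their own value; inconclusive = some, but no more than half, of replicates pass 50% inhibition; inactive = no replicate passes 50% inhibition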;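 also: signal counts dimethyl H3K9 product captured on neutravidin plate; 0% = median of DMSO wells and 100% = 0.3 times that DMSO median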
Target sequence (Q9H3R0 1-420 limits assumed): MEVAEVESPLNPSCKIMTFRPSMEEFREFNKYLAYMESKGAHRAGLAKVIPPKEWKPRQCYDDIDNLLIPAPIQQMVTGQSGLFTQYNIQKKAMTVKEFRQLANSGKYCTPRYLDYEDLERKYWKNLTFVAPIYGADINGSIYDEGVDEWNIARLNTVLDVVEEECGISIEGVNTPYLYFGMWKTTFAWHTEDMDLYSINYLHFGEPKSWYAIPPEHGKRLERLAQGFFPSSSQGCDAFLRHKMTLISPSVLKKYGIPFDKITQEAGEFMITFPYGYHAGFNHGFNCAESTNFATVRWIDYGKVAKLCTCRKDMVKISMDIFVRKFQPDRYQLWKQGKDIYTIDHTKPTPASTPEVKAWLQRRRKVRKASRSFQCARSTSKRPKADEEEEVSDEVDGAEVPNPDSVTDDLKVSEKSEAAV
PP1 inh: blocks human PP1-alpha phosphatase, a PP5 counter-screen | purified PP1alpha, OMFP fluorescence | P62136 | inhibition, % at 6.7 µM | 320,000 tested, 0.9% active | AID 2235;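 active = inhibition above the mean inhibition of all tested compounds plus 3 SD, computed separately for each screening campaign, cut at about 15% in these data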
An asterisk follows results filed as active.

How did O=C(c1cc2sccc2n1Cc1ccc(F)cc1)N1CCN(c2nc3ccccc3s2)CC1 do in these assays?
HTR2A ag: 1.0; PP5 primary: 2.8; T cell modulator: 147.7; JMJD2C inh: 1.8; PP1 inh: 17.3*

What do the screens show for `O=C(NCCCn1ccnc1)c1cc(Cl)cc(Cl)c1`?
HTR2A ag: 1.4; PP5 primary: -1.5; T cell modulator: 187.3; JMJD2C inh: -13.8; PP1 inh: -1.1

Results for C=CCNC(=O)C1CCN(S(=O)(=O)c2ccc3ccccc3c2)CC1 ?
HTR2A ag: 0.9; PP5 primary: -1.0; T cell modulator: 212.8; JMJD2C inh: 1.1; PP1 inh: -0.3

How did COc1ccc(C(=O)O/N=C(\C)c2cnccn2)cc1 do in these assays?
HTR2A ag: -0.9; PP5 primary: -3.4; T cell modulator: 347.7; JMJD2C inh: 57.0*; PP1 inh: -2.5

What do the screens show for `COc1cccc(-c2cc(CNC(=O)[C@H]3O[C@@H](n4cnc5c(N)ncnc54)[C@H](O)[C@@H]3O)no2)c1`?
HTR2A ag: 3.9

How did CCOC(=O)c1c(C)n(-c2ccc(C)cc2)c2ccc(OCC(O)CNCC3CCCO3)cc12 (configuration not stated) do in these assays?
HTR2A ag: -6.0; PP5 primary: 3.7; T cell modulator: 195.0; JMJD2C inh: -45.0; PP1 inh: 16.0*

Results for Cc1c(NC(=O)C(C)Oc2cccc(F)c2)c(=O)n(-c2ccccc2)n1C (configuration not stated) ?
HTR2A ag: 6.3; T cell modulator: 732.7; JMJD2C inh: 1.8

Results for O=C(N[C@@H](Cc1ccccc1)C(=O)OCc1ccccc1)c1nc[nH]c1C(=O)NC(c1ccccc1)c1ccccc1 ?
HTR2A ag: -3.3; PP5 primary: 5.2; JMJD2C inh: 0.3; PP1 inh: 17.1*

Results for COc1ccc2cc3cc(C(=O)NCCN4CCN(c5ccccc5F)CC4)oc3nc2c1 ?
HTR2A ag: -3.2; PP5 primary: 3.3; T cell modulator: 124.4; JMJD2C inh: -4.9; PP1 inh: -0.4

How did Cc1nc2ccccc2n1C(C)c1nc2ccccc2n1CC(=O)c1ccc(OC(F)(F)F)cc1 (configuration not stated) do in these assays?
HTR2A ag: -1.6

How did CCCn1c(Cc2ccccc2)n[nH]c1=S do in these assays?
HTR2A ag: -0.4; PP5 primary: 0.0; T cell modulator: 105.4; JMJD2C inh: 3.5; PP1 inh: -0.3

How did CCN(C[C@H]1N[C@@](C)(C(=O)OC)[C@H]2C(=O)N(C)C(=O)[C@@H]12)C(=O)Nc1ccccc1 do in these assays?
HTR2A ag: 0.6; T cell modulator: 0.0; JMJD2C inh: 54.5*

Results for CN1CCN(c2ccccc2NC(=O)c2ccc(-c3ccccc3[N+](=O)[O-])o2)CC1 ?
HTR2A ag: 3.5; PP5 primary: -1.4; T cell modulator: 569.0; JMJD2C inh: 2.5; PP1 inh: -2.4

Results for CC(Oc1ccccc1Cl)C(=O)Nc1ccc(S(=O)(=O)N2CCCC2)cc1 (configuration not stated) ?
HTR2A ag: -1.6; PP5 primary: 0.8; T cell modulator: 53.1; JMJD2C inh: -6.9; PP1 inh: -5.1

Results for COc1cccc(C(c2cccc(OC)c2)c2ccccc2C(=O)O)c1 ?
HTR2A ag: -1.4

Results for COc1ccc(Cl)cc1NC(=O)CN(C)C1CCCCC1 ?
HTR2A ag: -4.2; PP5 primary: 1.0; T cell modulator: 233.2; JMJD2C inh: 9.7; PP1 inh: -2.8

How did COc1ccc(-c2csc(NC(=O)CSc3nc4ccccc4c(=O)[nH]3)n2)cc1 do in these assays?
HTR2A ag: 10.6; PP5 primary: 2.6; T cell modulator: 218.3; JMJD2C inh: 7.0; PP1 inh: 17.0*

How did CCCn1nnnc1SCC(=O)NCc1ccc(OC)cc1 do in these assays?
HTR2A ag: -2.9; PP5 primary: 1.4; T cell modulator: 649.3; JMJD2C inh: 31.2; PP1 inh: -1.5

How did COc1ccc(N2CCN(C(=O)c3ccc4c(c3)NC(=O)C(CSCc3cccc(F)c3)N4)CC2)cc1 (configuration not stated) do in these assays?
PP5 primary: 3.2; T cell modulator: 536.2; JMJD2C inh: 18.9; PP1 inh: 33.4*

What do the screens show for `O=C1CCc2cc(S(=O)(=O)NCc3ccccc3)cc3c2N1CC3`?
HTR2A ag: -1.5; PP5 primary: -0.8; T cell modulator: 254.3; JMJD2C inh: 60.3; PP1 inh: -4.1

What do the screens show for `CCc1nnc(NC(=O)c2ccc(S(=O)(=O)N(C)c3ccccc3)cc2)o1`?
HTR2A ag: 1.3; PP5 primary: 3.0; T cell modulator: 250.9; JMJD2C inh: 1.2; PP1 inh: 16.4*

What do the screens show for `COc1ccc(CCNC(=O)c2cc(-c3ccccn3)nc3ccccc23)cc1`?
HTR2A ag: 8.6; PP5 primary: 2.5; T cell modulator: 363.6; JMJD2C inh: 2.3; PP1 inh: -1.5

What do the screens show for `Cc1ccc(-c2nc3c(Cl)cc(Cl)cc3c(=O)n2O)cc1`?
HTR2A ag: -5.3; PP5 primary: 1.1; T cell modulator: 197.8; JMJD2C inh: -10.7; PP1 inh: 16.9*

How did Cc1cc(Cl)ccc1NC(=O)COC(=O)CCNS(=O)(=O)c1ccccc1 do in these assays?
HTR2A ag: -3.2; PP5 primary: -0.5; T cell modulator: 0.0*; JMJD2C inh: 1.9; PP1 inh: -1.7

Results for O=C(Nc1cccc(S(=O)(=O)N2CCCCC2)c1)c1ccccc1NS(=O)(=O)c1ccc(F)cc1 ?
HTR2A ag: 6.3; PP5 primary: 8.7; T cell modulator: 249.7; JMJD2C inh: 3.6; PP1 inh: 10.0

What do the screens show for `COc1cc2c(cc1OC)-c1cc(OCc3ccccc3Cl)nc(=O)n1CC2`?
HTR2A ag: 19.5*; PP5 primary: 2.3; T cell modulator: 322.3; JMJD2C inh: -2.8; PP1 inh: -0.7

Results for Cc1cc(=O)n2[nH]c(-c3ccsc3-n3c(C)ccc3C)cc2n1 ?
HTR2A ag: 5.3; PP5 primary: 3.0; T cell modulator: 155.1; JMJD2C inh: 6.5; PP1 inh: 16.1*

Results for O=C1NN(c2ccc(F)c(Cl)c2)C(=O)/C1=C\c1cccc(OC(=O)c2cccs2)c1 ?
HTR2A ag: 0.8; PP5 primary: 2.2; T cell modulator: 218.0; JMJD2C inh: -6.0; PP1 inh: 15.3*

How did CC(C)CC(=O)O/N=C1\C(=O)N(Cc2ccc(Cl)cc2)c2ccc([N+](=O)[O-])cc21 do in these assays?
PP5 primary: 2.5; T cell modulator: 333.0; JMJD2C inh: -5.3; PP1 inh: 16.6*

Results for C[C@@H]1CN([C@@H](C)CO)C(=O)CCCn2cc(nn2)CO[C@H]1CN(C)S(=O)(=O)c1ccc(C#N)cc1 ?
HTR2A ag: 2.7

How did NC(=O)CC(NC(=O)c1ccc(Br)cc1)c1ccc(N2CCN(c3ccccc3)CC2)c([N+](=O)[O-])c1 (configuration not stated) do in these assays?
HTR2A ag: -1.6; PP5 primary: 2.2; T cell modulator: 432.5; JMJD2C inh: -3.5; PP1 inh: 15.2*

From PubChem BioAssay
